Here are results for ten compounds from ChEMBL document CHEMBL1127804 (J Med Chem, 1994).

For experiment [1], the system named is CCRF-CEM. In words: Tested for inhibition of [14C]-DDATHF influx in CEM/MTX cells of human leukemic lymphoblasts. Type of experiment: functional, cell-based. A digest of the protocol: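 Influx of (6R)-[14C]DDATHF (2 μM) into CEM/MTX cells was measured. Before the assay, cells normally kept in 1 μM MTX were held out of MTX for 3–4 generations. Ki came from Dixon plots and is given as mean ± SE of two to seven separate experiments.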

Experiment [2] deals with SCC-7. The experiment can be described thus: Tested for inhibitory concentration against SCC-VII murine squamous carcinoma cell line. Type of experiment: functional, cell-based. The settings on record: Mus musculus. A digest of the protocol: (§1)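 SCC VII (murine) or SCC25 (human) squamous carcinoma cells were plated at 2×10^3/well in DME with 10% FBS for 24 h at 37 °C, 5% CO2. Drug was added at 10 concentrations from 0.1 nM to 3 μM for a further 72 h. Growth was read by sulforhodamine B protein stain at 530 nm.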

For experiment [3], the system named is SCC-25. The experiment can be described thus: Tested for inhibitory concentration against human SCC25 cell line. It is filed as functional, cell-based. A digest of the protocol:
as §1

Experiment [4] relates to CCRF-CEM. The experiment can be described thus: Tested for inhibitory concentration of cell growth against CCRF-CEM cell lines of human leukemic lymphoblast.
In experiment [5] the target is T1, Dihydrofolate reductase (Homo sapiens, UniProt P00374).
T1 sequence (P00374 whole entry): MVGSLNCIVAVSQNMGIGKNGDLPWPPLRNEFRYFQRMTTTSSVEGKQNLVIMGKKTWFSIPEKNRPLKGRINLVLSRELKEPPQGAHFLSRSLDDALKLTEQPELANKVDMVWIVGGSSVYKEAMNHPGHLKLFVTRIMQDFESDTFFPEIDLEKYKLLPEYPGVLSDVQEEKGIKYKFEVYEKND
In words: Tested for inhibitory concentration against human dihydrofolate reductase(DHFR).

Experiment [6] in a line: Ratio between Ki values of CCRF-CEM and CEM/MTX. Type of experiment: functional.
In experiment [7] the test system is CCRF-CEM. The experiment can be described thus: Tested for the inhibition of [14C]-DDATHF influx in CCRF-CEM cells of human leukemic lymphoblast. Type of experiment: functional, cell-based. A digest of the protocol:
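Influx of (6R)-[14C]DDATHF (2 μM) into wild-type CCRF-CEM human leukemic lymphoblasts was measured with the inhibitor present. Ki was calculated from Dixon plots and reported as mean ± SE of two to seven separate experiments.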

The subject of experiment [8] is CCRF-CEM. In words: cells. The conditions noted are these: Homo sapiens.
Experiment [9] concerns MCF7. In words: Tested for inhibitory concentration against MCF-7 human breast carcinoma cell line. Type of experiment: functional, cell-based. A digest of the protocol:
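MCF-7 breast carcinoma cells were grown in replicate 24-well plates in α-MEM with 10% dialyzed FBS plus epithelial growth factor, hydrocortisone and insulin. Cells were exposed for 72 h at 37 °C under 6.5% CO2 and counted electronically with a Coulter counter. IC50 was estimated from semilog plots using averaged data from a single experiment on replicate plates.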

Experiment [10] has as its target T1, Dihydrofolate reductase. In words: rested for inhibitory concentration against human dihydrofolate reductase(DHFR).
In experiment [11] the test system is CCRF-CEM. The experiment can be described thus: Tested in vitro for inhibitory concentration against CCRF-CEM human Leukemic lymphoblast by using TS as primary target. It is filed as functional, cell-based.
Experiment [12] concerns CCRF-CEM. In words: Tested in vitro for relative activity against CCRF-CEM human Leukemic lymphoblast by using TS as primary target. It is filed as functional.

pIC50, pKi: −log10 of the molar value.

Broadly, the pKi is −log10 of the Ki, conventionally taken in molar units. For the compound `Nc1nc(=O)c2c([nH]1)NCC(CNc1ccc(C(=O)N[C@@H](CCC(=O)O)C(=O)O)cc1)N2C=O` (stereo not given in full) [LEUCOVORIN], the pKi in [1] was 6.13.

The pIC50 is the negative decadic logarithm of the IC50, by convention in mol/L. Low values mean a large IC50, high ones a small IC50. Consider `Nc1nc(N)c2nc(CNc3ccc(C(=O)N[C@@H](CCC(=O)O)C(=O)O)cc3)cnc2n1` [AMINOPTERIN], for which the negative logarithm of the IC50 (pIC50) in experiment [2] is 8.40; in experiment [3] it was 8.16.

On to `Nc1nc(N)c2nc(CNc3ccc(C(=O)NC(CCCNC(=O)c4ccccc4C(=O)O)C(=O)O)cc3)cnc2n1` (stereo not given), for which the negative logarithm of the IC50 (pIC50) in [2] was 9.05; in experiment [4], 8.97; in experiment [5] it was 7.91; in [8], 6.96; in experiment [3] it was 9.00; in experiment [9], 9.15. Moreover, the pKi was 6.36 in experiment [1] and 6.19 in experiment [7]. Also, the Ratio in experiment [6] is reported as 0.68.

As for `Nc1nc(N)c2nc(CNc3ccc(C(=O)NC(CCNC(=O)c4ccccc4C(=O)O)C(=O)O)cc3)cnc2n1` (stereo not given), the pIC50 is 7.72 in experiment [2], 7.94 in experiment [5], 7.89 in experiment [3] and 8.22 in [9].

As for `COc1cc(NCc2ccc3nc(N)nc(N)c3c2C)cc(OC)c1OC` [TRIMETREXATE], the pIC50 in experiment [2] was 8.20; in experiment [3], 8.10.

As for `Nc1nc(N)c2nc(CNc3c(Cl)cc(C(=O)NC(CCCNC(=O)c4ccccc4C(=O)O)C(=O)O)cc3Cl)cnc2n1` (stereo not given), the pIC50 is 8.80 in [2], 7.99 in experiment [5] and 8.60 in experiment [3].

Consider `Nc1nc(=O)c2nc(CNc3ccc(C(=O)N[C@@H](CCC(=O)O)C(=O)O)cc3)cnc2[nH]1` [FOLIC ACID], for which the figures for the pKi in experiment [1] and in experiment [7] were 5.05 and 3.78, respectively. In experiment [6], the Ratio is listed as 0.054.

As to `Nc1nc(N)c2nc(CNc3ccc(C(=O)NC(CCCCNC(=O)c4ccccc4C(=O)O)C(=O)O)cc3)cnc2n1` (stereo not given), the pIC50 in [2] was 8.40; in [3] it was 7.75; in [9], 8.70; in [10], 7.94.

Regarding `CN(Cc1cnc2nc(N)nc(N)c2n1)c1ccc(C(=O)N[C@@H](CCC(=O)O)C(=O)O)cc1` [METHOTREXATE], the pIC50 in experiment [2] is 8.24; in experiment [4], 7.98; in experiment [8] it was 5.59. Also, the pKi in experiment [1] is 5.01; in experiment [7], 5.35.

With `CN(Cc1ccc2[nH]c(C=O)nc(=O)c2c1)c1ccc(C(=O)NC(CCC(=O)O)C(=O)O)s1` (stereo not given), the pIC50 in experiment [11] is 8.33. The compound also displayed a Relative activity in experiment [12] of 23.
